Compounds with a hit are over-represented: about 2.3% of the library has one in this group of screens.
SF1 activator: SF-1 (human) activation. AID 522. activation, % at 10 µM. 1.9% of 65,000 active. CHO-K1 Gal4-SF-1 LBD luciferase reporter; % increase over DMSO SF-1-specific signal. Q13285;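 active = activation above the mean activation of all tested compounds plus 3 SD, cut at about 50% in these data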
Target sequence (Q13285 whole entry, looked up, the tested form may be a part): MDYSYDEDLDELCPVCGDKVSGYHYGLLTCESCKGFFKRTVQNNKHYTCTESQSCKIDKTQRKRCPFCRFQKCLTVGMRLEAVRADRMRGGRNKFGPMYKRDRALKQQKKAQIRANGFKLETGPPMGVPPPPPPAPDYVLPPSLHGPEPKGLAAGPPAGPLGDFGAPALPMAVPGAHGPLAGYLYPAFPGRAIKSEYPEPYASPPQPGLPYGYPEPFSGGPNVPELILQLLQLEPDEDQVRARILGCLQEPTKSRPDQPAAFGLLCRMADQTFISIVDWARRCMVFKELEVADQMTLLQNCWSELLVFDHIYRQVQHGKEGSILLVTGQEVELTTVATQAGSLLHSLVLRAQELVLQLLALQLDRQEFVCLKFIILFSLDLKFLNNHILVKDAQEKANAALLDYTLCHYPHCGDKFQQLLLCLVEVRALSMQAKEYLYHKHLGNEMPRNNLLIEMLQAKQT
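Material: CHO-K1 cells with Gal4–hSF-1 LBD chimera plus Gal4-driven luciferase / Input: 4,000 CHO-K1 cells per well / Incubation: compound exposure 20 h at 37 °C / Signal: luminescence read 15 min after SteadyLite luciferase reagent, after room-temperature equilibration / Read-out: percent activation versus DMSO / Benchmarks: DMSO negative control and −SF1 background wells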
RORa activator: RORA (human) activation. P35398. activation, % at 10 µM. CHO-K1 Gal4-RORA LBD luciferase reporter, luminescence; percent increase over mock-subtracted basal signal. 1.5% of 65,000 active;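 active = activation above the mean of all tested compounds plus 3 SD, cut at about 49% in these data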
MT1-MMP txn act: activates MT1-MMP transcription; HT1080 MT1-MMP promoter luciferase reporter, luminescence, overnight; hits give high values; activation factor at 10 µM; 0.16% of 86,000 active; AID 750;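 active = activation factor of at least 2 for MT1-MMP transcription at 10 µM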
JNK3 blocker: JNK3 (human) kinase inhibition | P53779 | purified JNK3 kinase activity, HTS | inhibition, % at 8 µM | 0.61% of 60,000 active; in the data active = inhibition above about 17%
Hits are given with their value; - = inactive; . = no result given.

SMILES	SF1 activator	RORa activator	MT1-MMP txn act	JNK3 blocker
Cc1ccc(SCCC(=O)N2CCOCC2)cc1	-	51	-	-
COc1cc(Cn2c(-c3nonc3N)nc3ccccc32)ccc1C	-	-	-	-
Cc1cc(-c2ccccc2)nc(=O)[nH]1	-	-	-	-
CC1(C)Cc2nc3nc(SCC(=O)NCCc4ccccc4)n(-c4ccccc4)c(=O)c3cc2CO1	.	.	-	.
c1ccc(-n2nc3c(ccc4cnnc43)[nH]2)cc1	-	55	-	30
C#CCn1c(=NC(=O)c2cccs2)sc2cccc(OC)c21	75.7	78.9	-	-
COCCn1c(COc2ccc(C)cc2)nc2ccccc21	50	-	-	-
CC1=C(C(=O)OCc2ccccc2)C(c2ccccc2OC(=O)c2cccs2)NC(=O)N1CCCC(=O)O (stereo not drawn)	.	.	-	.
CCOc1ccc(CCNS(=O)(=O)c2cccc3nsnc23)cc1OCC	-	-	-	-
Cn1cccc1-c1nc2ccc(NC(=O)c3ccco3)cc2[nH]1	-	-	-	-
O=C(CSc1nnc(-c2ccccc2)n1Cc1ccco1)NCc1ccc2c(c1)OCO2	.	.	-	.
COCCNC(=O)c1cc(-c2cccs2)on1	-	145	-	-
Cc1ccc(C(=O)/C=C/Nc2cccc(O)c2)cc1	-	-	-	-
NC(=O)c1c(NC(=O)c2cccs2)sc2c1CCCCCC2	-	55.8	-	-
CCOC(=O)c1ccc(NC(=O)N2CCc3ccccc32)cc1	61	-	-	-
c1ccc(COc2ccc(OCCn3cncn3)cc2)cc1	55	-	-	-
Cc1cc(C(=O)OCC(=O)N2CCN(C(=O)c3ccco3)CC2)c(C)n1-c1ccc(F)cc1	-	-	-	-
COC(=O)[C@@]1(Cc2ccc(OC)cc2)[C@H]2c3cc(C(=O)N(C)C)n(Cc4ccc(C)c(F)c4F)c3C[C@H]2CN1C(=O)c1ccccc1	.	.	-	.
CCC1C(=O)n2nc(-c3ccccc3)cc2N=C1C (stereo not drawn)	91.2	-	-	-
O=C(Nc1ccc(N2CCOCC2)c(Cl)c1)C1CCCCC1	-	49.4	-	-
Cc1ccc2c(c1)CC1(CN2C)C(=O)OC2(CCCCC2)OC1=O	-	-	-	31
COc1ccccc1NC(=O)N1CCCC1C(=O)NC12CC3CC(CC(C3)C1)C2 (stereo not drawn)	-	-	-	-
COc1ccc2nc(NCCO)[nH]c2c1	-	-	-	-
Cc1c(Cl)cccc1NC(=O)c1cc(C2CC2)on1	-	-	-	-
CCN(CCCNC(=O)CN(C)S(=O)(=O)c1ccc2c(c1)CCC(=O)N2)c1cccc(C)c1	-	-	-	-
SMILES	SF1 activator	RORa activator	MT1-MMP txn act	JNK3 blocker
COC(=O)c1ccc(C(NC(=O)OCc2ccccc2)/C(=C/[C@@H](C)C(=O)NCc2ccccc2)C(F)(F)F)cc1 (stereo partly drawn)	.	.	-	.
CCOc1ccccc1C1CC(=O)NC2=C1C(=O)CCC2 (stereo not drawn)	-	-	-	-
CC(=O)N1CC=CC1(C)C(=O)NCc1ccc(C)o1 (stereo not drawn)	.	.	-	.
c1ccc(-c2ccc(OCCCn3cncn3)cc2)cc1	-	-	-	-
O=C(OC1CCCCC1)c1ccc(NC(=O)c2ccco2)cc1	59.5	49.3	-	-
Cc1ccc2nc(-c3ccc(NC(=O)c4ccco4)cc3)[nH]c2c1	50.1	-	-	-
Cc1noc(C(=O)Nc2ccc3c(c2)OCO3)c1Cl	60.6	65.0	-	-
O=C(Nc1ccccc1)N1CCc2ccccc21	.	.	-	.
CCCCC(=O)Nc1ncc(Br)s1	-	-	-	28.2
O=C1NC(c2ccc3c(c2)OCO3)Nc2ccccc21 (stereo not drawn)	72	63	-	-
COc1ccc(C(C)=O)cc1COC(=O)c1cc(C)oc1C	-	-	-	17.8
COC(=O)c1ccc(Cn2c(O)c(N=O)c3ccccc32)o1	-	-	-	20
O=C(N1CCOCC1)N1CCN(S(=O)(=O)c2ccccc2)C1	-	-	-	-
COc1ccc(-c2nnc(-c3ccc(Br)o3)o2)cc1OC	-	-	-	25
Cc1nc2ccc(C(=O)c3ccccc3)cc2[nH]1	57	-	-	-
Cc1cc(C(=O)Nc2ccccn2)cs1	62.2	55.9	-	-
Cc1cc(C(=O)CNCc2ccco2)c(C)n1-c1ccc(F)cc1	52.9	69.7	-	-
COC(=O)c1ccccc1NC(=O)CN1CCN(C23CC4CC(CC(C4)C2)C3)CC1	-	-	-	-
CNC(=O)[C@H](C)/C=C(\I)C(NC(=O)OCc1ccccc1)c1ccc(C(=O)OC)cc1 (stereo partly drawn)	.	.	-	.
Clc1ccc(-c2nc3n(n2)Cc2ccccc2-3)cc1	.	.	-	.
O=C(OCC(=O)c1c[nH]c2ccccc12)C1=COCCO1	109	55	2.1	-
COc1ccc(-n2ncc3c(NCC4CCCO4)ncnc32)cc1 (stereo not drawn)	.	.	-	.
Cc1ccc(C(=O)Oc2oc(-c3ccco3)nc2C=Nc2ccc(Cl)cc2)cc1	.	.	-	.
C=C(C)CSc1nc2nc(C)c(Br)cc2[nH]1	.	.	-	.
O=C(Nc1ccc(Cl)cn1)c1ccc2ccccc2n1	.	.	-	.
SMILES	SF1 activator	RORa activator	MT1-MMP txn act	JNK3 blocker
Cc1ccc(/C=N/Nc2nc(Cl)c(Cl)cc2Cl)s1	.	.	2	.
COc1cccc(C2NC(=O)N(CCCC(=O)O)C(C)=C2C(=O)OCc2ccccc2)c1 (stereo not drawn)	.	.	-	.
Cc1nc(NC(=O)c2ccccc2)sc1-c1csc(N)n1	-	81	-	-
c1ccc(-n2ncc3c(NC4CCCCCC4)ncnc32)cc1	91	77	-	-
COc1ccc(-c2nnc(SCc3ccccc3)n2N)cc1	65.6	-	-	-
COc1cccc(Cn2c(-c3nonc3N)nc3ccccc32)c1	62	-	-	-
O=C1COc2ccc(OCc3ccc(F)cc3)cc21	-	78.3	-	-
Cc1ccc(NC(=O)NC2CCN(S(=O)(=O)c3ccc(F)cc3)CC2)cc1	.	.	-	.
O=C(CN1CCC(O)CC1)N1c2ccccc2C=Cc2ccccc21	-	-	-	-
Cc1ccc(C2=Nc3ccccc3NC(C)(c3ccc(C)o3)C2)o1 (stereo not drawn)	106	53	-	-
CC(=O)Nc1c(O)nc(SCC(=O)Nc2ccc(C(C)=O)cc2)[nH]c1=O	50	58	-	-
CC(=O)Nc1ccc(C(=O)Nc2ccc3c(c2)OCO3)cc1	-	-	-	-
O=C(Nc1ccccn1)c1ccc(NC(=O)c2ccco2)cc1	60.4	70.7	-	-
O=C(Nc1ccc2c(c1)OCO2)c1cnn2cccnc12	70.3	61.4	-	-
O=C(CCSc1ccccc1)N1CCOCC1	52	-	-	-
O=C(NCc1ccccc1)c1noc2c1CCCCC2	52	-	-	-
O=C(/C=C/Nc1cccc(O)c1)c1ccccc1	57	-	.	-
CCOc1ccc(C2CC(=O)NC3=C2C(=O)CCC3)cc1 (stereo not drawn)	-	-	-	44.9
O=c1c2ccccc2nnn1CSc1nnc(COc2ccc(Cl)cc2)n1Cc1ccco1	55.6	-	-	-
Cc1occc1C(=O)Nc1ccc2c(c1)OCO2	53.4	-	-	-
CC(=O)/C=C(\C)Nc1ccc(-c2cnc(-c3ccccc3)o2)cc1	57	88	-	-
Cc1occc1C(=O)Nc1cccc2ccccc12	74.0	-	-	-
CC1=C(C(=O)OCC(Br)(Br)Br)C(c2cccc3ccccc23)NC(=O)N1CCCC(=O)O (stereo not drawn)	.	.	-	.

Screens as filed in PubChem BioAssay.
